Shown are actives, neighbours in structure and some others; about 3.5% of the full set was active somewhere.
RGS4 pot: RGS4 potentiation or activation; HEK293 M3R/inducible RGS4, carbachol calcium flux Fluo4; active compounds read low; B-score at 10 µM; 310,000 compounds, 0.92% hits; AID 463111;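 active = B-score of the integrated calcium signal more than 4 SD below the library mean, with starting fluorescence not abnormally high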;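 also: negative B-score means reduced calcium response which marks RGS4 activation or potentiation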
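System – HEK293 FlpIn-TREx cells, stable M3R, doxycycline-inducible RGS4 · Reagent – ECmax carbachol challenge · Times – compound preincubation 20 min at room temperature before agonist · Technique – Fluo4 fluorescence kinetic imaging of calcium · Measure – B score of integrated Fluo4 ratio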
RGS4 block: human RGS4 inhibition | 310,000 compounds, 0.45% hits | P49798 | HEK293 M3R/RGS4 inducible, Fluo-4 calcium flux; active compounds read high; triggered by carbachol at its EC20 | B-score at 10 µM;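 active = B-score, a plate-corrected calcium signal, over three deviations above library mean, with baseline fluorescence within five deviations of library mean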;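 also: RGS4 expression induced by doxycycline in cells with stable M3 receptor; B-score is computed from the integrated fluorescence ratio over baseline after carbachol; higher B-score means a larger calcium signal and so more RGS4 inhibition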
Target sequence (P49798 whole entry, looked up): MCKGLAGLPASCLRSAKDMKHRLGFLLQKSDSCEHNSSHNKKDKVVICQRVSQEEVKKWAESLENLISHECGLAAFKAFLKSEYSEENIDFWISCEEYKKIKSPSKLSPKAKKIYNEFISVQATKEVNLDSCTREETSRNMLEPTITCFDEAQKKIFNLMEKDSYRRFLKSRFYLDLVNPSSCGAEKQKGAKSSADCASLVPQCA
MrgX1 agonist: human MrgX1 receptor agonism, primary screen. Q96LB2. MrgX1-HEK293 cells, Fluo-4 calcium fluorescence, agonist mode; active compounds read high. B-score at 10 µM. 310,000 compounds, 0.44% hits. AID 588627;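 active = calcium response B-score plate-corrected fluorescence ratio at least 3 library SD, with starting fluorescence B-score inside 5 SD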
Target sequence (Q96LB2 whole entry, looked up): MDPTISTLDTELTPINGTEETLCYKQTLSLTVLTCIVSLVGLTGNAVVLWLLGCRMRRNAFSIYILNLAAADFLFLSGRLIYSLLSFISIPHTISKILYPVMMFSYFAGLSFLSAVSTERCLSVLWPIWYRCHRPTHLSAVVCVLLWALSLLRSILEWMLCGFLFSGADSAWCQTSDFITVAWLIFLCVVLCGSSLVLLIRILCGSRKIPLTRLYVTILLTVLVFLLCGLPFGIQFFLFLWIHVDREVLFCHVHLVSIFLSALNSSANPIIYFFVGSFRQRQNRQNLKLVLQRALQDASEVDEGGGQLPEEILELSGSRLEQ
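Material: HEK293 cells stably expressing human MrgX1 receptor | Quantity: 15,000 cells per well | Times: Cells plated overnight, dye loaded 0.5 h 37 °C, 0.5 h room temperature | Measured by: Kinetic Fluo-4 NW fluorescence of intracellular calcium | Control set: Positive and negative controls per plate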
MrgX1 antag: human MrgX1 receptor antagonism, primary screen; MRGX1-HEK293 calcium flux, Fluo-4, BAM8-22 antagonism; active compounds read low; B-score at 10 µM; 310,000 compounds, 1.3% hits; AID 588676;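 active = calcium-response B-score plate-corrected more than 3 library SD below zero, starting fluorescence within 5 deviations, no agonist response on first addition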;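 also: peak minus trough fluorescence over baseline after final BAM8-22 challenge near maximal dose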
MrgX1 allo act: human MrgX1 positive allosteric modulation, primary screen | MrgX1-HEK293, Fluo-4 calcium flux, FDSS; active compounds read high | 310,000 compounds, 0.63% hits | B-score at 10 µM;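 active = plate-corrected calcium response at least 3 library SD above typical, normal starting fluorescence, not activating the receptor alone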;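 also: compound read alongside a low EC10 to EC30 dose of BAM8-22 agonist; peak minus trough fluorescence over baseline measured at the second addition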
MrgX1 ant reconf: confirmation of human MrgX1 receptor antagonists. remaining BAM8-22 calcium response % of control (active compounds read low), % at 10 µM. shares compounds with MrgX1 antag. MrgX1-HEK293, BAM8-22 calcium flux, Fluo-4; active compounds read low. 2,300 compounds, 19% hits;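 active = remaining agonist calcium response no higher than 100% minus 3 SD of agonist-only control wells, with starting fluorescence near control levels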;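 also: agonist BAM8-22 given at a near maximal EC90 to ECmax level; peak minus minimum fluorescence divided by baseline after agonist addition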
HEK293 Ca flux: counter-screen for MrgX1 antagonists: effect in parental HEK293 cells; fluorescence ratio F(max-min)/F0 at 10 µM; Fluo-4 calcium fluorescence, FDSS; shares compounds with MrgX1 antag; 4,000 compounds, 2% hits;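 active = duplicate-averaged calcium fluorescence ratio at least three times the standard deviation of buffer wells, a nonspecific response in parental cells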
HEK293 Ca counter: counter-screen for MrgX1 allosteric activators: effect in parental HEK293 cells; parental HEK293 calcium flux, Fluo-4 fluorescence ratio; active compounds read high; AID 624114; 4,000 compounds, 0.4% hits; shares compounds with MrgX1 antag; fluorescence ratio F(max-min)/F0 at 10 µM;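 active = calcium fluorescence ratio, averaged over duplicates, at least 3 SD of the buffer-well ratio, meaning a nonspecific response in receptor-free cells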;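 also: untransfected parental HEK293 lacking MrgX1 used as counterscreen for MrgX1 allosteric activators; fluorescence change taken during the second addition on a kinetic imager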
HEK293 Ca cntr2: MrgX1 activator counter-screen hit in parental HEK293 cells; shares compounds with MrgX1 antag; Fluo-4 calcium fluorescence (FDSS); active compounds read high; fluorescence ratio F(max-min)/F0 at 10 µM; 4,000 compounds, 8.7% hits; AID 624115;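 active = calcium fluorescence ratio at least three times the spread of buffer wells, meaning a non-specific response in parental cells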
A number is an active result; n = inactive; x = no result given.

SMILES | RGS4 pot | RGS4 block | MrgX1 agonist | MrgX1 antag | MrgX1 allo act | MrgX1 ant reconf | HEK293 Ca flux | HEK293 Ca counter | HEK293 Ca cntr2
COc1ccc(C)cc1-n1nnnc1SCC(=O)Nc1cccnc1Cl | n | n | n | -5.9 | n | n | n | n | n
COCCCN(C(=S)Nc1c(C)cc(C)cc1C)C(C)c1ccccn1 (stereo not drawn) | n | n | n | n | n | x | x | x | x
O=C(NCCN1CCOCC1)c1ccc(/C=C2\Sc3ccccc3N(Cc3ccccc3F)C2=O)cc1 | n | n | n | n | n | x | x | x | x
CCCCOC(=O)C(NC(=O)c1ccccc1)=C(C)C | n | n | n | n | n | x | x | x | x
COc1ccnc(CSC(N)=Nc2ccccc2OC)c1 | n | n | n | n | n | x | x | x | x
Cc1ccc(S(=O)(=O)N2CCCC2CNC(=O)C(=O)NCc2ccccn2)cc1 (stereo not drawn) | n | n | n | -7.1 | n | n | n | n | n
CN(CC(=O)Nc1c(Cl)cccc1Cl)C(=O)c1ccc2nc[nH]c2c1 | n | n | n | -7.14 | n | 73.5% | n | n | n
O=C(Nc1ccc(S(=O)(=O)Nc2ccnn2-c2ccccc2)cc1)C(F)(F)F | n | n | n | n | n | x | x | x | x
CC(C)(C)c1ccc(OCCC(=O)OCC(=O)NC2CCS(=O)(=O)C2)cc1 (stereo not drawn) | n | n | n | -5.3 | n | n | n | n | n
CN(CCCOc1ccccc1Br)Cc1ccccc1 | n | n | n | -6 | n | n | n | n | n
O=C(NCc1ccc(Cl)cc1)C(=O)NCC(c1cccnc1)N1CCN(c2ccc(F)cc2)CC1 (stereo not drawn) | n | n | n | -4.7 | n | 77% | n | n | n
COc1cc(/C=C2\SC(=S)N(Nc3ccccc3)C2=O)ccc1O | n | n | n | n | n | x | x | x | x
Cc1ccc(S(=O)(=O)c2ccc(Cl)cc2)cc1S(=O)(=O)N(C)CC(=O)O | n | n | n | -5.9 | n | n | n | n | n
O=C(CN(c1ccccn1)S(=O)(=O)c1ccc(F)cc1)Nc1ccc(F)cc1F | n | n | n | -5.65 | n | n | n | n | n
O=C1Nc2ccccc2/C1=C\C(=O)c1ccccc1 | n | n | n | n | n | x | x | x | x
Cc1cc2oc(=O)cc(CN3CCN(Cc4ccc5c(c4)OCO5)CC3)c2cc1C | n | n | n | n | n | x | x | x | x
Cc1nn(-c2ccccc2)nc1C(=O)Nc1ccc2c(c1)OCCO2 | n | n | n | -12 | n | n | n | n | n
COc1cc(NC(=O)COc2cc(O)c3c(c2)OC(C)(C)CC3=O)cc(OC)c1OC | n | n | n | -5 | n | 51% | n | n | n
O=C(NCC1CCCN1S(=O)(=O)c1ccccc1)C(=O)NC1CC1 (stereo not drawn) | n | n | n | -4.6 | n | n | n | n | n
Cc1ccccc1NC(=O)Cc1nc(COC(=O)c2cc([N+](=O)[O-])ccc2N)cs1 | n | n | n | n | n | x | x | x | x
Cc1nc(Cc2nnc(SC(C)C(=O)Nc3cccc(C#N)c3)o2)cs1 (stereo not drawn) | n | n | n | -5.87 | n | n | n | n | n
C[C@H]1CN=C(Nc2ccccc2)N1CCCC1CCCCC1 | n | n | n | -6.1 | n | n | n | n | n
CCC(=O)C1CCCN(C(=O)c2ccc(OC)c(OC3CCN(C(C)=O)CC3)c2)C1 (stereo not drawn) | n | n | n | n | n | x | x | x | x
CCN1CCN(C(=O)C(=O)c2cn(CC(=O)N3CCCC3)c3ccccc23)CC1 | n | n | n | n | n | x | x | x | x
S=C(NCCNC(=S)Nc1ccccc1Cl)Nc1ccccc1Cl | n | n | n | -4.7 | n | 85% | n | n | n
SMILES | RGS4 pot | RGS4 block | MrgX1 agonist | MrgX1 antag | MrgX1 allo act | MrgX1 ant reconf | HEK293 Ca flux | HEK293 Ca counter | HEK293 Ca cntr2
O=C(Oc1ccc(-c2nnco2)cc1)N1CCOCC1 | n | n | n | -5 | n | n | n | n | n
C=CCSc1nc(N)c(C(=O)Nc2ccccc2OC)cc1C(=O)Nc1ccccc1 | n | n | n | -5.9 | n | 78% | n | n | n
CC(C)(C)c1nnc(NC(=O)C2CC(=O)N(CCc3ccc(F)cc3)C2)s1 (stereo not drawn) | n | n | n | n | n | x | x | x | x
CCCn1nc2cc(C(=O)NCc3ccc(OC)cc3)ccc2c1OCC | n | n | n | -5 | n | n | n | n | n
COc1nc(OC)nc(Oc2ccc([N+](=O)[O-])cc2Cl)n1 | n | n | n | n | n | x | x | x | x
CN(c1ccccc1)S(=O)(=O)c1ccc(NC(=O)c2ccccc2)cc1 | n | n | n | n | n | x | x | x | x
CC(=O)Nc1ccc(NC(=O)CNC(=O)c2cccc(C)c2)cc1 | n | n | n | n | n | x | x | x | x
O=C(CN1C(=O)NC2(CCCC2)C1=O)OCc1cc(=O)n2cc(Br)ccc2n1 | n | n | n | n | n | x | x | x | x
Cc1ccc(Nc2cc(C)c3c(O)cccc3n2)cc1C | n | n | n | n | n | x | x | x | x
Cc1ccc(Cn2nnc(C(=O)Nc3cc(C)ccc3C)c2N)cc1 | n | n | n | -4.6 | n | n | n | n | n
COC(c1ccccc1)c1nnc(CCC(=O)N2CCN(C3CCCC3)CC2)o1 (stereo not drawn) | n | n | n | -6.3 | n | n | n | n | n

Bioassay records deposited in PubChem by Johns Hopkins Ion Channel Center.
